The values that follow come from ChEMBL document CHEMBL1641456, “Design, synthesis, and pharmacological evaluation of azetedine and pyrrolidine derivatives as dual norepinephrine reuptake inhibitors and 5-HT(1A) partial agonists” (Bioorg Med Chem Lett, 2011).

In data set [1] the target is T1, Sodium-dependent noradrenaline transporter (Homo sapiens, UniProt P23975). Put plainly: Displacement of [3H]nisoxetine from human NET by scintillation proximity assay. In short, it runs like this:
(§1)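 Human transporter binding by scintillation proximity assay: inhibition of [³H]nisoxetine (NET), [³H]WIN 35,428 (DAT) or [³H]citalopram (SERT) binding measured. Ki values are the mean of at least two experiments, each run in duplicate.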

For data set [2], the target named is Sodium-dependent dopamine transporter (Homo sapiens, UniProt Q01959). Put plainly: Displacement of [3H]WIN-35,428 from human DAT by scintillation proximity assay. In short, it runs like this: as §1
Sodium-dependent dopamine transporter, sequence (Q01959 whole entry): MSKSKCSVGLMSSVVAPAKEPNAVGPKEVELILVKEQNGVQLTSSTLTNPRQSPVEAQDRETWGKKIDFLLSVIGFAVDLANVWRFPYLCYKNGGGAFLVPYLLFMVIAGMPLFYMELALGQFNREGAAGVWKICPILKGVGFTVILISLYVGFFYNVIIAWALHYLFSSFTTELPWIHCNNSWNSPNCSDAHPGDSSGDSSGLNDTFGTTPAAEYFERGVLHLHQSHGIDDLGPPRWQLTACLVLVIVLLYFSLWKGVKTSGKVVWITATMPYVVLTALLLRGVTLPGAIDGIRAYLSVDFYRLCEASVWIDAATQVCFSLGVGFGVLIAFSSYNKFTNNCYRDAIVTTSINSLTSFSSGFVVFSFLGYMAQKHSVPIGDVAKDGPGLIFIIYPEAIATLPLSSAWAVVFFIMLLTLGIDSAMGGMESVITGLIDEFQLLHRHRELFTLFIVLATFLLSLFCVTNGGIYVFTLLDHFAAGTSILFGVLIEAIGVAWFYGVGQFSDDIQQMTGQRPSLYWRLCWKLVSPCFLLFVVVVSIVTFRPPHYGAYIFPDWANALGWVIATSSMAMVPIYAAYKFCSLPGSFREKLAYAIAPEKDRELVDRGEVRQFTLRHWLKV
Data set [3] deals with Sodium-dependent serotonin transporter (Homo sapiens, UniProt P31645). Nature of the data set: Displacement of [3H]citalopram from human SERT by scintillation proximity assay. In short, it runs like this: as §1
Sodium-dependent serotonin transporter, sequence (P31645 whole entry): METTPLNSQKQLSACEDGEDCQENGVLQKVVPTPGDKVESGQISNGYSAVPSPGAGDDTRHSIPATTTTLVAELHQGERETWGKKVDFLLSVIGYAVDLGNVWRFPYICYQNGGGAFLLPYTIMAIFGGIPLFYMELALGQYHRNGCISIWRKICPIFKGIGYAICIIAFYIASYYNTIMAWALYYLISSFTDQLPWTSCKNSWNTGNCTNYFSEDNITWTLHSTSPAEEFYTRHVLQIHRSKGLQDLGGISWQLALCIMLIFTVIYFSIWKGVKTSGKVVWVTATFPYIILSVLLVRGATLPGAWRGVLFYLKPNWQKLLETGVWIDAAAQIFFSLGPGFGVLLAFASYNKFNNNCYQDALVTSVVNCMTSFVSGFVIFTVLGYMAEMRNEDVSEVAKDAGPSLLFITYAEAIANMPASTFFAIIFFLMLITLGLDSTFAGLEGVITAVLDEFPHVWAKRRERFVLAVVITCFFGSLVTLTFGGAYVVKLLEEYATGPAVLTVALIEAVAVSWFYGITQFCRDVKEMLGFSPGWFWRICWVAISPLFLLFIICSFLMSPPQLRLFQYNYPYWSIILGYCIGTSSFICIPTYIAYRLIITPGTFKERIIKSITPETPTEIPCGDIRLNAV
For data set [4], the target named is T2, 5-hydroxytryptamine receptor 1A (Homo sapiens, UniProt P08908).
T2 sequence (P08908 whole entry): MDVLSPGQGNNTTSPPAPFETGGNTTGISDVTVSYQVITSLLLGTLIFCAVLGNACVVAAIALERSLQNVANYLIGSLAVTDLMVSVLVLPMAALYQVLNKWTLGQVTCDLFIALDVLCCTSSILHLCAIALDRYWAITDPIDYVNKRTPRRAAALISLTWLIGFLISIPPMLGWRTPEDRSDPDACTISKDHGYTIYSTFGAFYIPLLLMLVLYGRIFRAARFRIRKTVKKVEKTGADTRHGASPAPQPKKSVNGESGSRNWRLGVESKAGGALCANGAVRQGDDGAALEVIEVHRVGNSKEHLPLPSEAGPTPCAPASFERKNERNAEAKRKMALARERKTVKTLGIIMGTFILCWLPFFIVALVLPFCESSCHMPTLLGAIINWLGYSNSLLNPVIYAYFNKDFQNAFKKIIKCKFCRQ
Put plainly: Displacement of [3H]8-OH-DPAT from human cloned 5HT1A receptor by liquid scintillation spectrophotometry.

Data set [5] has as its system Rattus norvegicus. Put plainly: In vivo 5HT1A receptor occupancy in rat brain at 10 mg/kg, sc after 1 hr. As to conditions: route subcutaneous. Type of data set: functional. In short, it runs like this: (§2)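 Ex vivo receptor occupancy of NET and 5-HT1A in rat brain, collected 1 h after 10 mg/kg subcutaneous dosing.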
In data set [6] the test system is Rattus norvegicus. Nature of the data set: In vivo NET occupancy in rat brain at 10 mg/kg, sc after 1 hr. Type of data set: functional. Particulars: route subcutaneous. In short, it runs like this: as §2
In data set [7] the test system is Rattus norvegicus. Put plainly: In vivo 5HT1A receptor occupancy in sc dosed rat brain. The format is functional. In short, it runs like this:
(§3)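 Ex vivo NET and 5-HT1A occupancy in rat brain from a subcutaneous dose–response, read 1 h post-dose. ID50 derived from the dose–response. For 5-HT1A, the dose giving 10% receptor occupancy was also determined.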

Data set [8] deals with Rattus norvegicus. Nature of the data set: In vivo NET occupancy in sc dosed rat brain. Type of data set: functional. Particulars: read-out: ID50 (the source's name). In short, it runs like this:
as §3

A short description of data set [9]: Cmax in dog at 5 mg/kg, po after 1 hr. Particulars: in vivo. On the set-up: dose 5 mg/kg, route oral. Type of data set: ADME, organism-based, Canis lupus familiaris.
The nature of data set [10]: Tmax in dog at 5 mg/kg, po. As to conditions: in vivo. Further details: dose 5 mg/kg, route oral. Type of data set: ADME, organism-based, Canis lupus familiaris.
Data set [11] is described as follows: AUC ( 0 to 24 hrs) in dog at 5 mg/kg, po after 1 hr. The format is ADME, organism-based, Canis lupus familiaris. Further details: time < 24 hr, dose 5 mg/kg, route oral. Particulars: plasma.
Data set [12] is described as follows: Half life in dog at 5 mg/kg, po. The format is ADME, organism-based, Canis lupus familiaris. On the set-up: dose 5 mg/kg, route oral. As to conditions: in vivo.
Data set [13] in a line: Drug level in rat brain at 10 mg/kg, sc after 1 hr. Type of data set: ADME, organism-based. On the set-up: dose 10 mg/kg, route subcutaneous. As to conditions: read-out: Drug uptake. In short, it runs like this: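 Rats dosed subcutaneously at 10 mg/kg; total brain drug concentration measured 1 h post-dose. Reported as mean with SEM, n = 4.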
Data set [14] has as its target T2, 5-hydroxytryptamine receptor 1A. Put plainly: Agonist activity at 5HT1A receptor by GTPgammaS binding assay. The format is functional.
Data set [15] addresses T1, Sodium-dependent noradrenaline transporter. Nature of the data set: […] at human cloned NET expressed in HEK293 cells by FLIPR assay. The format is functional, cell-based.

T1 sequence (P23975 whole entry): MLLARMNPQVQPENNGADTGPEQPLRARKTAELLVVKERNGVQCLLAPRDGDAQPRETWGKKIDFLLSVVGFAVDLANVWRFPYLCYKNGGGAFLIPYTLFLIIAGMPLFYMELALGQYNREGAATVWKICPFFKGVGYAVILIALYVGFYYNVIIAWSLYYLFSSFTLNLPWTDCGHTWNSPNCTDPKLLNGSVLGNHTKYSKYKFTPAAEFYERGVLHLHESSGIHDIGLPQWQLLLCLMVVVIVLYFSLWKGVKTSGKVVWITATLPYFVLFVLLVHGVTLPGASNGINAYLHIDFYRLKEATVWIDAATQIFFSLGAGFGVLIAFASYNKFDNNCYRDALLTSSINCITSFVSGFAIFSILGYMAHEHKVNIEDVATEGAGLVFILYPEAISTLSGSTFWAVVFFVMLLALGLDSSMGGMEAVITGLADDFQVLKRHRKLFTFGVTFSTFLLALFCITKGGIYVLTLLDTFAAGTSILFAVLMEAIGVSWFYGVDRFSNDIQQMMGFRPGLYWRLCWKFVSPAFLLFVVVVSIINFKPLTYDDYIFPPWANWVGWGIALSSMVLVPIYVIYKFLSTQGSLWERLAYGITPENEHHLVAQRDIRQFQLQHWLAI

As to `c1ccc(Oc2ccccc2OC2CNC2)cc1`, the Ki in data set [1] amounted to 1640 nM; in [2] it was 2090 nM; in data set [3] it was 2670 nM; in data set [4] it was 57 nM.

Regarding `Fc1ccccc1Oc1ccccc1OC1CNC1`, the Ki in [1] was 528 nM; in data set [2] it was 2040 nM; in data set [3] it was more than 4710 nM; in data set [4], 22 nM.

On to `Fc1ccccc1Oc1cccc(F)c1OC1CNC1`, for which the Ki in data set [1] was 507 nM; in [2], more than 4860 nM; in data set [3] it was more than 4710 nM; in [4], 12 nM.

For `Fc1cccc(Oc2ccccc2Cl)c1OC1CNC1`, the inhibition constant (Ki) amounted to 198 nM in data set [1], 4700 nM in data set [2], 1710 nM in data set [3] and 14 nM in data set [4].

Consider `Fc1cccc(Cl)c1Oc1cccc(F)c1OC1CNC1`, for which the Ki in [1] was 138 nM; in data set [2], more than 6460 nM; in [3] it was more than 4900 nM; in data set [4], 1 nM. Further, the Activity with Rattus norvegicus [5] is recorded as 81%; in the data set with Rattus norvegicus [6] it was 87%. The compound further yielded an ID10 in the data set on Rattus norvegicus [7] of less than 1 mg/kg. In addition, the ED50 with Rattus norvegicus [8] was 1.2 mg/kg. The compound further displayed a Cmax in data set [9] of 919 ng/mL. The Tmax in data set [10] came out at 1 h. The compound further gave an AUC(0-t) at 24 h in data set [11] of 3480 ng·h/mL. The half-life in data set [12] is 2.35 h. For the same compound, the concentration at 1 h in data set [13] was found to be 5900 ng/mL. Besides, the EC50 came out at 197 nM in data set [14] and 28 nM in data set [15].

For the compound `Cc1cccc(F)c1Oc1cccc(F)c1OC1CNC1`, the Ki in [1] is 116 nM; in data set [2], more than 6460 nM; in [3], 1160 nM; in [4], 3 nM. Moreover, the Activity with Rattus norvegicus [5] is given as 76%; in the data set on Rattus norvegicus [6], 84%. The compound also returned a Cmax in data set [9] of 525 ng/mL. For the same compound, in data set [10], the Tmax was determined as 1 h. The AUC(0-t) at 24 h in [11] amounted to 2800 ng·h/mL. Also, the half-life in [12] was 3.01 h. Further, the concentration at 1 h in data set [13] was 5690 ng/mL. Also, the values for the EC50 in [14] and in data set [15] were 225 nM and 239 nM, respectively.

As for `Fc1cccc(F)c1Oc1cccc(F)c1OC1CNC1`, the Ki in data set [1] was 482 nM; in data set [2], more than 6410 nM; in data set [3] it was more than 4620 nM; in data set [4] it was less than 3 nM.

In the case of `Fc1cccc(Oc2c(Cl)cccc2Cl)c1OC1CNC1`, the Ki in [1] is 164 nM; in data set [2] it was more than 5940 nM; in data set [3], more than 4620 nM; in [4], 6 nM.

As for `Cc1cccc(Cl)c1Oc1cccc(F)c1OC1CNC1`, the Ki is 433 nM in [1], more than 6410 nM in [2], more than 4610 nM in data set [3] and 16 nM in data set [4].

For the compound `Fc1cccc(Oc2cccc(Cl)c2Cl)c1OC1CNC1`, the Ki is 374 nM in data set [1], 312 nM in data set [2], 94 nM in data set [3] and 16 nM in data set [4].

Take `Fc1ccccc1Oc1ccccc1OC1CCNCC1`: the Ki in data set [1] is 1000 nM; in data set [2], 4510 nM; in data set [3] it was more than 4710 nM; in data set [4] it was 693 nM.

Consider `Fc1ccccc1Oc1cccc(F)c1OC1CCNCC1`, for which the Ki in data set [1] was 489 nM; in data set [2], 2190 nM; in data set [3], more than 4650 nM; in data set [4] it was 30 nM.

In the case of `Fc1cccc(Cl)c1Oc1cccc(F)c1OC1CCNCC1`, the Ki is 218 nM in data set [1], more than 6370 nM in data set [2], 2040 nM in data set [3] and 8 nM in data set [4].

Take `Cc1cccc(F)c1Oc1cccc(F)c1OC1CCNCC1`: the Ki is 323 nM in data set [1], more than 6460 nM in data set [2], 3250 nM in [3] and 4 nM in data set [4].

On to `Fc1ccccc1Oc1cccc(F)c1OC1CCCNC1` (centres undefined), for which the Ki was 1950 nM in [1], more than 5590 nM in data set [2], more than 4710 nM in data set [3] and 90 nM in data set [4].

As for `Fc1ccccc1Oc1ccccc1OC1CCNC1` (centres undefined), the Ki in data set [1] was 1350 nM; in [2], more than 6220 nM; in data set [3], more than 4710 nM; in data set [4] it was 193 nM.

With `Fc1ccccc1Oc1cccc(F)c1OC1CCNC1` (centres undefined), the Ki in data set [1] is 1020 nM; in [2], 3880 nM; in data set [3], more than 4710 nM; in data set [4], 8 nM.

Consider `Fc1cccc(Oc2ccccc2Cl)c1OC1CCNC1` (centres undefined), for which the Ki in data set [1] worked out at 192 nM; in data set [2] it was 2030 nM; in [3], 2230 nM; in [4], 19 nM.

As for `Cc1cccc(F)c1Oc1cccc(F)c1OC1CCNC1` (centres undefined), the Ki in data set [1] was 328 nM; in [2], more than 6460 nM; in data set [3] it was more than 4690 nM; in data set [4], 4 nM.

As for `Fc1cccc(Cl)c1Oc1cccc(F)c1OC1CCNC1` (centres undefined), the Ki is 226 nM in data set [1], more than 6460 nM in [2] and more than 4900 nM in data set [3]. In addition, the Activity with Rattus norvegicus [5] amounted to 73%; in the data set with Rattus norvegicus [6], 54%. Also, the concentration at 1 h in [13] amounted to 5620 ng/mL. In addition, it took 97 nM to reach a half-maximal effect in [15] (EC50).

Take `Fc1cccc(Cl)c1Oc1cccc(F)c1O[C@H]1CCNC1`: the results for the Ki in data set [1], in data set [2] and in data set [3] were 1010 nM, more than 5870 nM and more than 4530 nM, respectively.

As for `Fc1cccc(Cl)c1Oc1cccc(F)c1O[C@@H]1CCNC1`, the Ki was 110 nM in data set [1], more than 5870 nM in data set [2] and more than 4530 nM in data set [3]. This compound also gave a Cmax in data set [9] of 146 ng/mL. Besides, the time of peak concentration (Tmax) in data set [10] came to 1 h. The compound also showed an AUC(0-t) at 24 h in data set [11] of 560 ng·h/mL. Also, the half-life in data set [12] is 1.85 h.

For `Fc1cccc(Cl)c1Oc1ncccc1OC1CCNC1` (centres undefined), the Ki in data set [1] is 1140 nM; in [2] it was more than 4620 nM; in data set [3], more than 6130 nM; in [4] it was 203 nM.

In the case of `Fc1cccc(Cl)c1Oc1ncccc1OC1CNC1`, the inhibition constant (Ki) in [1] was 73 nM; in data set [2], more than 4260 nM; in [3], more than 6280 nM; in data set [4] it was 64 nM.

As for `Fc1ccccc1Oc1cccc(F)c1C1CCNCC1`, the Activity in the data set on Rattus norvegicus [5] is 62%; with Rattus norvegicus [6], 80%. Also, the concentration at 1 h in data set [13] stood at 2230 ng/mL.
